This is a sample that favours compounds with a hit; in the whole collection about 3.1% have one here.
OX1R antag-1: blocks the human orexin 1 receptor. O43613. CHO/OX1R cells, Fluo-8 calcium fluorescence, orexin A. inhibition, % at 5 µM. 0.43% of 330,000 active. AID 434989;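 active = inhibition above its plate's threshold, mean inhibition of all tested compounds on the plate plus 3 SD, cut at about 37% in these data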;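 also: 0% = orexin A challenge wells and 100% = SB-334867-A antagonist wells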
CHO parental Ca: counter-screen: ATP calcium response change in parental CHO cells | parental CHO-K1, ATP-induced calcium, Fluo-8 fluorescence | 0.63% of 330,000 active | inhibition, % at 5.6 µM;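 active = inhibition above that plate's mean sample inhibition plus 3 SD, cut at about 26% in these data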;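 also: 0% = ATP-challenged DMSO wells and 100% = DMSO wells without ATP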
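Material: Parental CHO cells | Reagent: ATP | Compound dosing: Single nominal dose of 5.6 µM per compound | Detection: Intracellular calcium via Fluo-8 no-wash fluorescent dye | Read-out: % inhibition of ATP-induced calcium mobilization | Benchmarks: Low control ATP plus DMSO, high control DMSO only | Replicates: Singlicate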
GPR7 antag: human neuropeptides B/W receptor 1 antagonism | inhibition, % at 4.4 µM | P48145 | GPR7-expressing cells, fluorescence antagonist assay | 1.1% of 290,000 active | AID 1861; in the data active = inhibition above about 16%, passing the limit was not always enough;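 also: cells stimulated with the agonist NPW; 0% = agonist with vehicle and 100% = vehicle without agonist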
Target sequence (P48145 whole entry, looked up): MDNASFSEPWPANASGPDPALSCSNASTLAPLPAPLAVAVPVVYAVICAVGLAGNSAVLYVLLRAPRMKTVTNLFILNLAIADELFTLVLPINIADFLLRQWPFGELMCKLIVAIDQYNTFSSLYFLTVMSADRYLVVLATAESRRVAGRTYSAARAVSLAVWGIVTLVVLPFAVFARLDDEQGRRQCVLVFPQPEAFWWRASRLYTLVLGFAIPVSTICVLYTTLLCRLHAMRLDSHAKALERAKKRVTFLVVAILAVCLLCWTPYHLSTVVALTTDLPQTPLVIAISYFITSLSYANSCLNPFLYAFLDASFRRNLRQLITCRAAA
GalR3 antag: blocks the human galanin receptor 3 | O60755 | HEK293 GalR3-CNG cAMP membrane potential fluorescence; galR3 body fused to GalR1 C-terminus | inhibition, % at 3 µM | 0.44% of 360,000 active | AID 651719;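 active = inhibition above the screen-wide average plus 3 SD, cut at about 13% in these data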;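 also: forskolin and galanin both at EC90 stimulate the cells; cAMP rise reported by CNG channel membrane potential dye signal; 0% = forskolin plus galanin with DMSO and 100% = forskolin alone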
OX1R antag-2: OX1R (human) antagonism; O43613; OX1R-expressing cells, FRET antagonist read-out; inhibition, % at 6.6 µM; 1.8% of 330,000 active; in the data active = inhibition mostly above about 38%, no sharp cut-off; inactive = mostly below about 40%;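 also: 0% = agonist challenge alone and 100% = reference antagonist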
OX1R Ca confirm: confirmation of human orexin 1 receptor antagonists | CHO/OX1R cells, orexin A calcium Fluo-8 fluorescence | shares compounds with OX1R antag-1 | inhibition, % at 5 µM | 38% of 1,100 active; in the data active = inhibition above about 29%;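 also: 0% = agonist challenge alone and 100% = reference antagonist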
CHO Ca counter: signal in parental CHO cells, OX1R antagonist counter-screen; 9.3% of 1,100 active; parental CHO-K1, ATP-induced calcium, Fluo-8 fluorescence; inhibition, % at 5.6 µM; AID 492965; shares compounds with OX1R antag-1;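 active = inhibition above a per-plate limit, the mean inhibition of that plate's test compounds plus 3 SD, cut at about 25% in these data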;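 also: 0% = ATP challenge with DMSO and 100% = DMSO without ATP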
OX1R HTRF conf: OX1R (human) antagonism, HTRF confirmed; shares compounds with OX1R antag-2; OX1R-expressing cells, HTRF antagonist assay; 49% of 1,800 active; inhibition, % at 6.6 µM; in the data active = inhibition above about 55%;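 also: CHO cells expressing OX1R stimulated with orexin A at about EC80; 0% = agonist challenge alone and 100% = reference antagonist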
CHO-K1 HTRF: counter-screen for OX1R antagonists: effect in parental CHO-K1 cells; shares compounds with OX1R antag-2; HTRF counterscreen; inhibition, % at 6.6 µM; 48% of 1,800 active; AID 493232; in the data active = inhibition above about 17%;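 also: 0% = agonist challenge with vehicle and 100% = vehicle alone without agonist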
The depositor's hits bear a star; · = no result shown.

SMILES	OX1R antag-1	CHO parental Ca	GPR7 antag	GalR3 antag	OX1R antag-2	OX1R Ca confirm	CHO Ca counter	OX1R HTRF conf	CHO-K1 HTRF
Cc1cc(-c2nnc3n2N=C(c2ccc(-c4ccccc4)cc2)CS3)n[nH]1	57*	17	3	-3	4	8	-4	·	·
CS(=O)(=O)c1cccc(C(=O)N(CCc2ccccc2)Cc2cccs2)c1	-9	-10	7	-10	13	·	·	·	·
CCOC(=O)C(CN1CCCC1)c1ccccc1 (centres undefined)	-4	4	·	2	14	·	·	·	·
CCOc1ccc(/C=N/NC(=O)c2cc3c(OC)cc(OC)cc3[nH]2)cc1OC	35	-17	-20	-11	81*	42*	0	89*	15
COc1ccc(C)cc1NC(=O)c1ccccc1NS(=O)(=O)c1ccc(Cl)s1	23	28	-1	-4	62*	9	46*	42	9
Cc1ccc(NC(=O)COc2cccc(Oc3ccccc3)c2)cc1S(=O)(=O)N1CCOCC1	45*	-5	·	2	30*	32*	-8	18	0
Cc1cc(Cl)ccc1NC(=S)NCc1ccc(Cl)cc1	28	11	10	-5	40	-4	5	·	·
C[C@H]1CN([C@@H](C)CO)C(=O)CCCn2nncc2CO[C@@H]1CN(C)Cc1ccc2c(c1)OCO2	·	·	·	-4	·	·	·	·	·
Cc1ccc(N=Cc2sc(O)c3ccccc23)cc1	35	8	-12	3	31	24	19	·	·
CC(OC(=O)CCN=C1NS(=O)(=O)c2ccccc21)C(=O)Nc1ccc(F)cc1Cl (centres undefined)	-10	-16	·	-4	12	·	·	·	·
O=C(NC1CCCCC1)C1CC(=O)N(c2cccc([N+](=O)[O-])c2)C1 (centres undefined)	1	10	-10	-1	88*	·	·	35	7
CC(C)(C)c1cc(C(=O)CCN2CCOCC2)cc(C(C)(C)C)c1O	37	22	29	-12	2	-3	-19	·	·
CNc1cccc(-c2cc(OC)ccc2OC)n1	·	·	·	-4	·	·	·	·	·
COc1ccccc1Nc1nc(N)nc(-c2cc3ccccc3o2)n1	38	-12	-1	-8	77*	31*	-11	65*	1
O=c1c2ccccc2oc2cc(-c3ccc4[nH]ccc4c3)ccc12	67*	-5	·	-2	88*	76*	3	88*	5
CC[C@]12c3[nH]c4cc(-c5ccco5)ccc4c3CCN1C(=O)[C@@H](CC(=O)NC/C=C(\C)CCC=C(C)C)C[C@@H]2C(=O)N1CCN(C(=O)c2ccco2)CC1	94*	-14	·	·	58*	74*	-2	76*	0
CSc1cccc(NC(=O)C2CCCN(S(=O)(=O)c3cccs3)C2)c1 (centres undefined)	42*	-8	-2	-3	61*	50*	4	78*	-2
Cc1nc2ccc(NC(=O)c3oc4ccc(F)cc4c3C)cc2s1	72*	-9	·	·	100*	59*	-11	93*	13
N=C(N)c1ccc(Cl)cc1	-8	3	-9	-2	11	·	·	·	·
COc1cc(NC(=O)COc2ccc(-n3ccnc3)cc2)cc(OC)c1	-10	0	-1	-4	8	·	·	·	·
COc1cccc2[nH]c3c(N4CCN(Cc5ccc6c(c5)OCO6)CC4)ncnc3c12	-14	-17	7	5	16	·	·	·	·
C=CCN1C(=O)S/C(=C/c2ccsc2)C1=O	-15	3	-9	-1	5	·	·	·	·
Cc1cc(C)cc(N(C(=O)c2ccccn2)C(C(=O)NC2CCCCC2)c2cccs2)c1 (centres undefined)	48*	-23	-5	2	64*	6	-17	67*	0

High-throughput results (PubChem BioAssay)
